Results reported in ChEMBL document CHEMBL1152689, “Synthesis, tautomerism, and antimicrobial, anti-HCV, anti-SSPE, antioxidant, and antitumor activities of arylazobenzosuberones” (Bioorg Med Chem, 2009).
In brackets after ≈: the same amount, converted by molar mass. Activity calls are given as the source filed them. The calls are words filed in the database; no cut-off is given here.

Legend:
[1] = test system: Radical scavenging activity; experiment: Antioxidant activity assessed as DPPH free radical scavenging activity by measuring reduction in DPPH absorbance by ELISA relative to untreated control; assay type: functional; design: concentration or dose not given beside the values
Procedure, shortened: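 Test compounds dissolved in DMSO, ascorbic acid standard in water, both serially diluted. 10 µl sample added to 90 µl of 100 µM DPPH in methanol and kept in the dark at 37 °C for 30 min. Absorbance read at 515 nm. Blank is DMSO plus DPPH. % reduction = (A_B − A_A)/A_B × 100. Run in triplicate.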

[2] = test system: Syncephalastrum racemosum; experiment: Antimicrobial activity against Syncephalastrum racemosum at 5 ug/mL by agar diffusion method; assay type: functional; conditions: read-out: IZ
[3] = test system: Escherichia coli; experiment: Antimicrobial activity against Escherichia coli at 1.25 ug/mL by agar diffusion method; assay type: functional; conditions: read-out: IZ
[4] = test system: Escherichia coli; experiment: Antimicrobial activity against Escherichia coli at 5 ug/mL by agar diffusion method; assay type: functional; conditions: read-out: IZ
[5] = test system: Candida albicans; experiment: Antimicrobial activity against Candida albicans at 1.25 ug/mL by agar diffusion method; assay type: functional; conditions: read-out: IZ
[6] = test system: Staphylococcus aureus; experiment: Antimicrobial activity against Staphylococcus aureus at 5 ug/mL by agar diffusion method; assay type: functional; conditions: read-out: IZ
[7] = test system: Penicillium italicum; experiment: Antimicrobial activity against Penicillium italicum at 5 ug/mL by agar diffusion method; assay type: functional; conditions: read-out: IZ
[8] = test system: Pseudomonas aeruginosa; experiment: Antimicrobial activity against Pseudomonas aeruginosa at 5 ug/mL by agar diffusion method; assay type: functional; conditions: read-out: IZ
[9] = test system: Penicillium italicum; experiment: Antimicrobial activity against Penicillium italicum at 2.5 ug/mL by agar diffusion method; assay type: functional; conditions: read-out: IZ
[10] = test system: Syncephalastrum racemosum; experiment: Antimicrobial activity against Syncephalastrum racemosum at 1.25 ug/mL by agar diffusion method; assay type: functional; conditions: read-out: IZ
[11] = test system: Candida albicans; experiment: Antimicrobial activity against Candida albicans at 2.5 ug/mL by agar diffusion method; assay type: functional; conditions: read-out: IZ
[12] = test system: Bacillus subtilis; experiment: Antimicrobial activity against Bacillus subtilis at 5 ug/mL by agar diffusion method; assay type: functional; conditions: read-out: IZ
[13] = test system: Pseudomonas aeruginosa; experiment: Antimicrobial activity against Pseudomonas aeruginosa at 1.25 ug/mL by agar diffusion method; assay type: functional; conditions: read-out: IZ
[14] = test system: Bacillus subtilis; experiment: Antimicrobial activity against Bacillus subtilis at 2.5 ug/mL by agar diffusion method; assay type: functional; conditions: read-out: IZ
[15] = test system: Staphylococcus aureus; experiment: Antimicrobial activity against Staphylococcus aureus at 2.5 ug/mL by agar diffusion method; assay type: functional; conditions: read-out: IZ
[16] = test system: Candida albicans; experiment: Antimicrobial activity against Candida albicans at 5 ug/mL by agar diffusion method; assay type: functional; conditions: read-out: IZ
[17] = test system: Penicillium italicum; experiment: Antimicrobial activity against Penicillium italicum at 1.25 ug/mL by agar diffusion method; assay type: functional; conditions: read-out: IZ
[18] = test system: Aspergillus fumigatus; experiment: Antimicrobial activity against Aspergillus fumigatus at 1.25 ug/mL by agar diffusion method; assay type: functional; conditions: read-out: IZ
[19] = test system: Escherichia coli; experiment: Antimicrobial activity against Escherichia coli at 2.5 ug/mL by agar diffusion method; assay type: functional; conditions: read-out: IZ
[20] = test system: Aspergillus fumigatus; experiment: Antimicrobial activity against Aspergillus fumigatus at 5 ug/mL by agar diffusion method; assay type: functional; conditions: read-out: IZ
[21] = test system: Pseudomonas aeruginosa; experiment: Antimicrobial activity against Pseudomonas aeruginosa at 2.5 ug/mL by agar diffusion method; assay type: functional; conditions: read-out: IZ
[22] = test system: Aspergillus fumigatus; experiment: Antimicrobial activity against Aspergillus fumigatus at 2.5 ug/mL by agar diffusion method; assay type: functional; conditions: read-out: IZ
[23] = test system: Bacillus subtilis; experiment: Antimicrobial activity against Bacillus subtilis at 1.25 ug/mL by agar diffusion method; assay type: functional; conditions: read-out: IZ
[24] = test system: Staphylococcus aureus; experiment: Antimicrobial activity against Staphylococcus aureus at 1.25 ug/mL by agar diffusion method; assay type: functional; conditions: read-out: IZ
[25] = test system: Syncephalastrum racemosum; experiment: Antimicrobial activity against Syncephalastrum racemosum at 2.5 ug/mL by agar diffusion method; assay type: functional; conditions: read-out: IZ
[26] = Antioxidant activity assessed as inhibition of peroxynitrite-mediated 3-nitrotyrosine formation by HPLC; assay type: functional
Procedure, shortened: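 Tyrosine and peroxynitrite, each 100 µM, reacted with compound at 0–300 µM in 100 mM phosphate buffer pH 7.4 at 37 °C for 15 min. Peroxynitrite made from acidified H2O2 plus KNO2, quenched with NaOH, and kept on ice no longer than 30 min before use.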

[27] = test system: MC-38; experiment: Antitumor activity against mouse Colon 38 cells implanted in iv dosed C57BL/6 mouse administered as single dose; assay type: functional, organism-based
Procedure, shortened: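 Female C57BL/6 mice, 6 weeks old, given about 30 mg Colon 38 tumor tissue s.c. in the flank. Randomized into groups of n = 5 when tumors reached about 300 mm3 (day 1). Compound in 5% glucose given as a single iv tail-vein dose on day 1; controls received 5% glucose. Tumor volume = (length × width²)/2 and body weight tracked.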

[28] = test system: Measles morbillivirus; experiment: Antiviral activity against Measles virus infected in intracranially dosed hamster assessed as inhibition of subacute sclerosing panencephalitis; assay type: functional
Procedure, shortened: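 Hamsters under ether anesthesia injected intracranially, into the subarachnoid space at 2 mm depth, at 5, 10 and 20 mg/kg/day for 10 days. Four animals per group sacrificed on days 1–20. Brains homogenized in PBS and centrifuged, supernatant deproteinized with ethanol, then MIC in brain tissue determined by HPLC and bioassay.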

[29] = biological target: T1, DNA topoisomerase 1 (Homo sapiens) (UniProt P11387); experiment: Inhibition of topoisomerase 1 relative to etoposide
T1 sequence (whole entry): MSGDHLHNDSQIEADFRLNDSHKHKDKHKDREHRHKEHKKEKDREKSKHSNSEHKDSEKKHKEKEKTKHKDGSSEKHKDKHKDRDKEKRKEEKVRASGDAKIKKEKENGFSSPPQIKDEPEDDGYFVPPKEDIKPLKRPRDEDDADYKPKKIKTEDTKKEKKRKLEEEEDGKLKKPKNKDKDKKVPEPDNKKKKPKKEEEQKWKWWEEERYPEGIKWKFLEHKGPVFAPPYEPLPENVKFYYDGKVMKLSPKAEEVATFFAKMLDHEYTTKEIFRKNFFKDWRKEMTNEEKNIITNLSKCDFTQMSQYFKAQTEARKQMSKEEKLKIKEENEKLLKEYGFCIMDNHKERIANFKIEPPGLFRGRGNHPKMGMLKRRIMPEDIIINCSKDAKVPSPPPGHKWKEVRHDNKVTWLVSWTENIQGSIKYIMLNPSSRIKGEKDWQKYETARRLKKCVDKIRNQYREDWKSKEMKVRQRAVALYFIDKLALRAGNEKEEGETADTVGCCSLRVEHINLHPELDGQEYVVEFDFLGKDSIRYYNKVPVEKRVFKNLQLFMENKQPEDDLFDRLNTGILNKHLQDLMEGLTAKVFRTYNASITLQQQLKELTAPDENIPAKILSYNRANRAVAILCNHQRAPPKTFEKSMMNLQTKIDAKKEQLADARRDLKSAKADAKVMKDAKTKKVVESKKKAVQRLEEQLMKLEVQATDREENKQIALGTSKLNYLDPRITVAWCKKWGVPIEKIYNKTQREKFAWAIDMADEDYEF

[30] = biological target: DNA topoisomerase 2-alpha (Mus musculus) (UniProt Q01320); experiment: Inhibition of topoisomerase 2 from mouse P388 cells assessed as relaxation of pBR322 DNA by agarose gel electrophoresis relative to etoposide; assay type: cell-based
Chain of DNA topoisomerase 2-alpha (Mus musculus) (Q01320 whole entry): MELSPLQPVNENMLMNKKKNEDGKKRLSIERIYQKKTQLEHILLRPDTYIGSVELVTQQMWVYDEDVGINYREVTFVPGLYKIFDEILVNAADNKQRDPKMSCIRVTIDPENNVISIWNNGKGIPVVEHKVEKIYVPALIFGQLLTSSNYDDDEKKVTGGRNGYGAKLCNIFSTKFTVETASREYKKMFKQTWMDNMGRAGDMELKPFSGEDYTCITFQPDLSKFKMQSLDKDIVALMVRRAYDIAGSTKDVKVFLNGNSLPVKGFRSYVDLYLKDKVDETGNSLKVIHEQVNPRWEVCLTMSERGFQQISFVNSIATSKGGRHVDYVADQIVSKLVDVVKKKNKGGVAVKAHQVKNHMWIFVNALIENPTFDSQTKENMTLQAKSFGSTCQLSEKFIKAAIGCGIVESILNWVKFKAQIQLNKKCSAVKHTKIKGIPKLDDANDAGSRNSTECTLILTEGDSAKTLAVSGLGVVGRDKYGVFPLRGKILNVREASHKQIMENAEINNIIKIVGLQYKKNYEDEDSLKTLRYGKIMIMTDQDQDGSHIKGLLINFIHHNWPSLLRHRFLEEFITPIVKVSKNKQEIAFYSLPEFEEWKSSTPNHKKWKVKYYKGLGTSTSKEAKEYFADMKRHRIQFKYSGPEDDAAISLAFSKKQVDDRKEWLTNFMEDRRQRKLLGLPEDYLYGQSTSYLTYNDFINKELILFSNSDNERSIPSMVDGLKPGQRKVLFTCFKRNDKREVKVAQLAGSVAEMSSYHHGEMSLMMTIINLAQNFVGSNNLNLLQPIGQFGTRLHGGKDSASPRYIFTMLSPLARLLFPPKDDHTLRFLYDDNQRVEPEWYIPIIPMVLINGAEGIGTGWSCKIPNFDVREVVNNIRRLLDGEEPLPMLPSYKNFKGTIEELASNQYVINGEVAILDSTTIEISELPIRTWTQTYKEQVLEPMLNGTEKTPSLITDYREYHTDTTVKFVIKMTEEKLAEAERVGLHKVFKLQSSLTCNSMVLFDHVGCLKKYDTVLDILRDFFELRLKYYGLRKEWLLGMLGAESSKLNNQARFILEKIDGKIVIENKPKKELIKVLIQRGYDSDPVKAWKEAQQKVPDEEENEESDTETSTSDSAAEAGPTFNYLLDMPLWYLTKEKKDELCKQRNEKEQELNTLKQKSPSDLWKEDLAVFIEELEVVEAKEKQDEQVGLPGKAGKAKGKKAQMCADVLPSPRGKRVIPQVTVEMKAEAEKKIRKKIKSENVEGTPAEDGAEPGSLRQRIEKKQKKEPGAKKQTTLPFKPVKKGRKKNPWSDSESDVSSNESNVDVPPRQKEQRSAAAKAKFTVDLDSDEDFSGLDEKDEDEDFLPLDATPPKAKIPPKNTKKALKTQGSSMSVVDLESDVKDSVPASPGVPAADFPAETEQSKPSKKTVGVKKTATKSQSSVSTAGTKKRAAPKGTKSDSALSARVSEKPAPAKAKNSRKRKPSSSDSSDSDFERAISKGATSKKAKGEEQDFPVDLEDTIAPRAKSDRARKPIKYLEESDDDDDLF
Procedure, shortened: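 Topoisomerase II purified from P388 cells. One unit relaxes 0.125 µg supercoiled pBR322 DNA, incubated with or without inhibitor at 30 °C for 1 h in 50 mM Tris-HCl pH 8.0, 100 mM KCl, 10 mM MgCl2, 0.5 mM DTT, 1 mM ATP and 30 µg/ml BSA. Products run on 0.7% agarose in TBE, stained with ethidium bromide and imaged under UV.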

[31] = test system: Hepatitis C virus; experiment: Antiviral activity against HCV by cell based replicon assay; assay type: functional, Hepacivirus hominis
Procedure, shortened: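 HCV replicon cells plated at 1×10^4 per well. Next day incubated at 37 °C with serially diluted compound in DMEM with 2% FBS and 0.5% DMSO. HCV RNA copy number measured by quantitative RT-PCR on total cellular RNA. Each point is the average of five replicates. Cytotoxicity measured by MTS in parallel.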

O=C1O[C@H]([C@@H](O)CO)C(O)=C1O
Activity [1]: 79%

c1ccc2c(c1)CCCc1nnc3nncn3c1-2
zone of inhibition at 5 µg/mL [2]: 18 mm
zone of inhibition at 1.25 µg/mL [3]: 0 mm
zone of inhibition at 5 µg/mL [4]: 9 mm
zone of inhibition at 1.25 µg/mL [5]: 0 mm
zone of inhibition at 5 µg/mL [6]: 14 mm
zone of inhibition at 5 µg/mL [7]: 8 mm
zone of inhibition at 5 µg/mL [8]: 0 mm
zone of inhibition at 2.5 µg/mL [9]: 0 mm
zone of inhibition at 1.25 µg/mL [10]: 0 mm
zone of inhibition at 2.5 µg/mL [11]: 4 mm
zone of inhibition at 5 µg/mL [12]: 16 mm
zone of inhibition at 1.25 µg/mL [13]: 0 mm
zone of inhibition at 2.5 µg/mL [14]: 7 mm
zone of inhibition at 2.5 µg/mL [15]: 8 mm
zone of inhibition at 5 µg/mL [16]: 9 mm
zone of inhibition at 1.25 µg/mL [17]: 0 mm
zone of inhibition at 1.25 µg/mL [18]: 0 mm
zone of inhibition at 2.5 µg/mL [19]: 0 mm
zone of inhibition at 5 µg/mL [20]: 10 mm
zone of inhibition at 2.5 µg/mL [21]: 0 mm
zone of inhibition at 2.5 µg/mL [22]: 0 mm
zone of inhibition at 1.25 µg/mL [23]: 4 mm
zone of inhibition at 1.25 µg/mL [24]: 5 mm
zone of inhibition at 2.5 µg/mL [25]: 9 mm

Cc1c(C)c2c(c(C)c1O)CCC(C)(C(=O)O)O2 (stereo not drawn) [TROLOX]
IC50 [26]: 58.4 µM

O=C1/C(=N/Nc2ccccc2)CCCc2ccccc21
Activity [27]: Active
MIC [28]: 6.12 µg/mL (≈ 23.2 µM)
Ratio [29]: 4.3
IC50 [26]: 56 µM
Ratio [30]: 4.4
MIC [31]: 1.07 µg/mL (≈ 4.05 µM)

O=C1/C(=N/Nc2cccc([N+](=O)[O-])c2)CCCc2ccccc21
Activity [27]: Active
zone of inhibition at 5 µg/mL [2]: 19 mm
zone of inhibition at 1.25 µg/mL [3]: 0 mm
zone of inhibition at 5 µg/mL [4]: 12 mm
zone of inhibition at 1.25 µg/mL [5]: 5 mm
zone of inhibition at 5 µg/mL [6]: 10 mm
MIC [28]: 6.11 µg/mL (≈ 19.8 µM)
zone of inhibition at 5 µg/mL [7]: 0 mm
zone of inhibition at 5 µg/mL [8]: 0 mm
zone of inhibition at 2.5 µg/mL [9]: 0 mm
zone of inhibition at 1.25 µg/mL [10]: 9 mm
zone of inhibition at 2.5 µg/mL [11]: 8 mm
zone of inhibition at 5 µg/mL [12]: 19 mm
zone of inhibition at 1.25 µg/mL [13]: 0 mm
zone of inhibition at 2.5 µg/mL [14]: 13 mm
zone of inhibition at 2.5 µg/mL [15]: 6 mm
zone of inhibition at 5 µg/mL [16]: 15 mm
zone of inhibition at 1.25 µg/mL [17]: 0 mm
zone of inhibition at 1.25 µg/mL [18]: 8 mm
zone of inhibition at 2.5 µg/mL [19]: 5 mm
zone of inhibition at 5 µg/mL [20]: 20 mm
zone of inhibition at 2.5 µg/mL [21]: 0 mm
zone of inhibition at 2.5 µg/mL [22]: 11 mm
Ratio [29]: 4.5
Activity [1]: 81.1%
zone of inhibition at 1.25 µg/mL [23]: 8 mm
zone of inhibition at 1.25 µg/mL [24]: 0 mm
IC50 [26]: 56 µM
zone of inhibition at 2.5 µg/mL [25]: 12 mm
Ratio [30]: 4.53
MIC [31]: 1.04 µg/mL (≈ 3.37 µM)
